Test results: ChEMBL document CHEMBL1145518, “Potent immune-modulating and anticancer effects of NKT cell stimulatory glycolipids” (2007)
Activity calls are given as the source filed them. No cut-off for these calls is given here.

How the values were obtained:
Mus musculus [1] = test: Induction of MCP1 secretion in BALB/c mouse serum at 2 ug, iv after 2 hrs relative to control; assay type: functional
Summary of the method: (§1)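 BALB/c mice received an i.v. injection of 100 μl of glycolipid diluted to 20 μg/ml in saline from DMSO stock, with 1% DMSO as vehicle. Serum cytokines/chemokines were measured at 2 and 18 h after injection.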

Mus musculus [2] = test: Induction of MIPbeta secretion in BALB/c mouse serum at 2 ug, iv after 2 hrs relative to control; assay type: functional; summary of the method: as §1
TC1 = test: Antitumor activity in TC1 cells xenografted C57BL/6 mouse assessed as suppression of tumor growth at 2 ug, iv; assay type: functional, cell-based
Summary of the method: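 C57BL/6 mice (n = 5/group) were inoculated i.v. with TC-1 lung cancer cells. They were then treated i.v. with 2 μg glycolipid per mouse, or 100 μl of 1% DMSO, twice weekly for 4 weeks. Kaplan–Meier survival and body weight were followed, with tumor-free mice as an additional control.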

Mus musculus [3] = test: Induction of IL12p70 secretion in BALB/c mouse serum at 2 ug, iv after 18 hrs relative to control; assay type: functional; summary of the method: as §1
[4] = Induction of RANTES secretion in human CD161+ CD3+ NKT cells at 10 ug/ml after 18 hrs relative to basal level; assay type: functional
Summary of the method: (§2)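 Human Vα24i NKT cell lines were expanded for 10 days on irradiated (3,000 rad) autologous immature DCs with 10 units/ml IL-2. The cells (1 × 10^5) were cocultured with 5 × 10^4 irradiated immature CD14+ DCs plus glycolipid at 10 μg/ml. Supernatants were collected at 18 h and read on a 22-plex Luminex bead panel. Triplicates, mean ± SD.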

[5] = Induction of MCP1 secretion in human CD161+ CD3+ NKT cells at 10 ug/ml after 18 hrs relative to basal level; assay type: functional; summary of the method: as §2
Mus musculus [6] = test: Induction of RANTES secretion in BALB/c mouse serum at 2 ug, iv after 2 hrs relative to control; assay type: functional; summary of the method: as §1
[7] = Induction of TNFalpha secretion in human CD161+ CD3+ NKT cells at 10 ug/ml after 18 hrs relative to basal level; assay type: functional; summary of the method: as §2
Mus musculus [8] = test: Induction of IL3 secretion in BALB/c mouse serum at 2 ug, iv after 2 hrs relative to control; assay type: functional; summary of the method: as §1
Mus musculus [9] = test: Activation of NKT cells in BALB/c mouse at 2 ug, iv after 72 hrs by flow cytometry; assay type: functional, organism-based
Summary of the method: (§3)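 BALB/c mice (n = 4/group) were given 100 μl of glycolipid at 20 μg/ml in saline i.v., or 100 μl of 1% DMSO. Spleens were harvested after 72 h and splenocyte subsets counted by flow cytometry: mature DCs as CD11c+/CD80+/CD86+, activated NK as U5A2-13Ag+/CD3−/CD69+, activated NKT as U5A2-13Ag+/CD3+/CD69+. Assays were run in duplicate, mean ± SD.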

[10] = Induction of IL12p40 secretion in human CD161+ CD3+ NKT cells at 10 ug/ml after 18 hrs relative to basal level; assay type: functional; summary of the method: as §2
Mus musculus [11] = test: Activation of natural killer cells in BALB/c mouse at 2 ug, iv after 72 hrs by flow cytometry; assay type: functional, organism-based; summary of the method: as §3
Mus musculus [12] = test: Induction of IL13 secretion in BALB/c mouse serum at 2 ug, iv after 2 hrs relative to control; assay type: functional; summary of the method: as §1
[13] = Induction of IL3 secretion in human CD161+ CD3+ NKT cells at 10 ug/ml after 18 hrs relative to basal level; assay type: functional; summary of the method: as §2
NKT = test: Stimulation of cell expansion of human invariant CD161+/ Valpha24+/ CD56+/ CD3+ NKT cells by flow cytometry method; assay type: functional, cell-based
Summary of the method: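 CD56+ NK/NKT mixtures (2 × 10^6) were isolated from human leukopaks with anti-CD56 microbeads. They were cocultured with 4 × 10^5 autologous immature CD14+ DCs pulsed with glycolipid at 3 μg/ml, or with 0.3% DMSO, on day 2 for 18 h. Suspension cells were then transferred and kept in 100 units/ml IL-2 with fresh medium every 3 days. On day 9, CD161+/Vα24TCR+ cells were gated by flow cytometry and total Vα24i NKT cells counted. Triplicates, mean ± SD.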

Mus musculus [14] = test: Induction of KC secretion in BALB/c mouse serum at 2 ug, iv after 2 hrs relative to control; assay type: functional; summary of the method: as §1
[15] = Induction of GM-CSF secretion in human CD161+ CD3+ NKT cells at 10 ug/ml after 18 hrs relative to basal level; assay type: functional; summary of the method: as §2
Mus musculus [16] = test: Activation of dendritic cells in BALB/c mouse at 2 ug, iv after 72 hrs by flow cytometry; assay type: functional, organism-based; summary of the method: as §3
[17] = Induction of IL8 secretion in human CD161+ CD3+ NKT cells at 10 ug/ml after 18 hrs relative to basal level; assay type: functional; summary of the method: as §2
[18] = Induction of IL12p70 secretion in human CD161+ CD3+ NKT cells at 10 ug/ml after 18 hrs relative to basal level; assay type: functional; summary of the method: as §2
[19] = Induction of IL4 secretion in human CD161+ CD3+ NKT cells at 10 ug/ml after 18 hrs relative to basal level; assay type: functional; summary of the method: as §2
[20] = Induction of IL13 secretion in human CD161+ CD3+ NKT cells at 10 ug/ml after 18 hrs relative to basal level; assay type: functional; summary of the method: as §2
Mus musculus [21] = test: Induction of IL1-beta secretion in BALB/c mouse serum at 2 ug, iv after 18 hrs relative to control; assay type: functional; summary of the method: as §1
Mus musculus [22] = test: Induction of IL10 secretion in BALB/c mouse serum at 2 ug, iv after 18 hrs relative to control; assay type: functional; summary of the method: as §1
[23] = Induction of MIPalpha secretion in human CD161+ CD3+ NKT cells at 10 ug/ml after 18 hrs relative to basal level; assay type: functional; summary of the method: as §2
[24] = Induction of IFN-gamma secretion in human CD161+ CD3+ NKT cells at 10 ug/ml after 18 hrs relative to basal level; assay type: functional; summary of the method: as §2
[25] = Induction of IL6 secretion in human CD161+ CD3+ NKT cells at 10 ug/ml after 18 hrs relative to basal level; assay type: functional; summary of the method: as §2
Mus musculus [26] = test: Activation of B cells in BALB/c mouse at 2 ug, iv after 72 hrs by flow cytometry; assay type: functional, organism-based
[27] = Induction of IL10 secretion in human CD161+ CD3+ NKT cells at 10 ug/ml after 18 hrs relative to basal level; assay type: functional; summary of the method: as §2
Mus musculus [28] = test: Induction of IL6 secretion in BALB/c mouse serum at 2 ug, iv after 2 hrs relative to control; assay type: functional; summary of the method: as §1
4T1 = test: Antitumor activity in mouse 4T1 cells xenografted BALB/c mouse assessed as suppression of tumor growth at 2 ug, iv; assay type: functional, cell-based
Summary of the method: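 BALB/c mice (n = 6) were inoculated s.c. with 4T1 breast cancer cells. From day 3 they were treated i.v. with glycolipid or vehicle twice weekly for 4 weeks. Tumor volume was recorded every 3 days for 1 month, and survival was monitored up to 54 days.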

[29] = Induction of IL2 secretion in human CD161+ CD3+ NKT cells at 10 ug/ml after 18 hrs relative to basal level; assay type: functional; summary of the method: as §2
Mus musculus [30] = test: Induction of IL4 secretion in BALB/c mouse serum at 2 ug, iv after 2 hrs relative to control; assay type: functional; summary of the method: as §1
Mus musculus [31] = test: Induction of IL2 secretion in BALB/c mouse serum at 2 ug, iv after 2 hrs relative to control; assay type: functional; summary of the method: as §1
Mus musculus [32] = test: Induction of TNFalpha secretion in BALB/c mouse serum at 2 ug, iv after 18 hrs relative to control; assay type: functional; summary of the method: as §1
[33] = Induction of IL15 secretion in human CD161+ CD3+ NKT cells at 10 ug/ml after 18 hrs relative to basal level; assay type: functional; summary of the method: as §2
Mus musculus [34] = test: Induction of IL12p40 secretion in BALB/c mouse serum at 2 ug, iv after 18 hrs relative to control; assay type: functional; summary of the method: as §1
Mus musculus [35] = test: Induction of IFN-gamma secretion in BALB/c mouse serum at 2 ug, iv after 18 hrs relative to control; assay type: functional; summary of the method: as §1
Mus musculus [36] = test: Increase in CD8/CD4 T cell ratio in BALB/c mouse at 2 ug, iv after 72 hrs by flow cytometry; assay type: functional, organism-based
Mus musculus [37] = test: Induction of GM-CSF secretion in BALB/c mouse serum at 2 ug, iv after 2 hrs relative to control; assay type: functional; summary of the method: as §1

Row | SMILES | Activity (Mus musculus [1]) | Activity (Mus musculus [2]) | Activity (Mus musculus [3]) | Activity [4] | Activity [5] | Activity (Mus musculus [6]) | Activity [7] | Activity (Mus musculus [8]) | Activity (Mus musculus [9]) | Activity [10] | Activity (Mus musculus [11]) | Activity (Mus musculus [12]) | Activity [13] | Activity (NKT) | Activity (Mus musculus [14]) | Activity [15] | Activity (Mus musculus [16]) | Activity [17] | Activity [18] | Activity [19] | also measured
1 | CCCCCCCCCCCCCC[C@@H](O)[C@@H](O)[C@H](CO[C@H]1O[C@H](CO)[C@H](O)[C@H](O)[C@H]1O)NC(=O)CCCCCCCCCCc1ccccc1 | 23.6 | 5.1 | 1.6 | 1.6 | 0.6 | 2.2 | 7.4 | 1.9 | Active | 2.1 | Active | 7.7 | 2.5 | Active | 6.9 | 5.4 | Active | 1.8 | 3 | 1.9 | Activity (TC1): Active; Activity [20]: 1.6; Activity (Mus musculus [21]): 3.4; Activity (Mus musculus [22]): 1.3; Activity [23]: 3.4; Activity [24]: 6.2; Activity [25]: 2.1; Activity (Mus musculus [26]): Active; Activity [27]: 1.8; Activity (Mus musculus [28]): 5.8; Activity (4T1): Active; Activity [29]: 3.9; Activity (Mus musculus [30]): 49.6; Activity (Mus musculus [31]): 50.5; Activity (Mus musculus [32]): 45.6; Activity [33]: 2.7; Activity (Mus musculus [34]): 2.4; Activity (Mus musculus [35]): 166.1; Activity (Mus musculus [36]): Active; Activity (Mus musculus [37]): 2.7
2 | CCCCCCCCCCCCCCCCCCCCCCCCCC(=O)N[C@@H](CO[C@H]1O[C@H](CO)[C@H](O)[C@H](OS(=O)(=O)[O-])[C@H]1O)[C@H](O)[C@H](O)CCCCCCCCCCCCCC.[Na+] | 14.8 | 2.5 | 1.4 | 1.6 | 1.4 | 1.6 | 8.4 | 1.8 | Active | 2 | Active | 2.4 | 3.3 | Active | 16.4 | 6.6 | Active | 2.2 | 2.8 | 2.7 | Activity [20]: 1.6; Activity (Mus musculus [21]): 3.2; Activity (Mus musculus [22]): 2.4; Activity [23]: 3.4; Activity [24]: 3.3; Activity [25]: 2.7; Activity (Mus musculus [26]): Active; Activity [27]: 2.5; Activity (Mus musculus [28]): 2.2; Activity [29]: 2.4; Activity (Mus musculus [30]): 42.9; Activity (Mus musculus [31]): 22; Activity (Mus musculus [32]): 36.3; Activity [33]: 2.3; Activity (Mus musculus [34]): 2.1; Activity (Mus musculus [35]): 160.8; Activity (Mus musculus [37]): 7.3
